KCNK9 block: inhibitors of human KCNK9 two-pore domain potassium channel | Q9NPC2 | HEK293 KCNK9, FluxOR thallium flux fluorescence; active compounds read low | B-score at 10 µM | 310,000 compounds, 1.2% hits;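 active means ratio B-score over 3 SD below the library mean, with starting fluorescence within 5 SD of its mean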;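 further: negative B-score means less thallium flux so channel inhibition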
Target sequence (Q9NPC2 whole entry, looked up, the tested form may be a part): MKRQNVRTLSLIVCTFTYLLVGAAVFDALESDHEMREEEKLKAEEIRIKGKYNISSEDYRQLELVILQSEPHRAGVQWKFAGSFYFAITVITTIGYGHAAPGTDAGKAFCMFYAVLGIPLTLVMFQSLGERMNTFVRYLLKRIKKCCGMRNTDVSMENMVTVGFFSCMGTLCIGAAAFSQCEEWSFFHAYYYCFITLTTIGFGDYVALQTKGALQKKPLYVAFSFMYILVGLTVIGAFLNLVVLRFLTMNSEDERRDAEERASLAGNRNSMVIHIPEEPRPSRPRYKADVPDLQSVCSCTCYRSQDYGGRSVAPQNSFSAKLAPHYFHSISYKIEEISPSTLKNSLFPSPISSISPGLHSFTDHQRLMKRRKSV
KCNK3 block: human KCNK3 channel inhibition, primary screen | O14649 | CHO-KCNK3 thallium flux, FluxOR fluorescence; active compounds read low | B-score at 10 µM | 340,000 compounds, 0.84% hits;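 active means B-score under library mean minus 4 SD, starting fluorescence ratio at most library mean plus 5 SD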;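 further: more negative B-score means stronger inhibition of thallium flux through KCNK3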
KCNQ1 inh: inhibitors of human KCNQ1 potassium channel | P51787 | AID 2642 | B-score at 10 µM | 310,000 compounds, 1.3% hits | CHO-K1 KCNQ1, FluxOR thallium flux fluorescence; active compounds read high;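 active means compounds whose thallium flux B-score, printed positive for inhibition, exceeds three library SD while starting fluorescence stays within three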;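 further: channel opened by potassium depolarization with thallium stimulus after 20 min compound exposure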
KCNQ1 act: potentiators or activators of human KCNQ1 potassium channel; P51787; CHO-K1 KCNQ1, thallium flux FluxOR fluorescence; active compounds read high; B-score at 10 µM; 310,000 compounds, 0.35% hits; AID 2648;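 active means fluorescence ratio B-score, a plate-corrected score, at least three library SD, with initial intensity B-score within 5 SD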
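System: CHO-K1 cells stably expressing KCNQ1 / Medium: assay buffer for compound exposure, DMSO matched across wells / Reagent: thallium- and potassium-containing depolarizing buffer / Compound: one concentration, matched DMSO / Incubation: 20 min compound pretreatment at room temperature / Measured by: kinetic FluxOR fluorescence, 10 s baseline plus 110 s post-stimulus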
Kir21 inh: blocks the mouse Kir2.1 inward-rectifier potassium channel; P35561; HEK293-Kir2.1, FluxOR thallium flux fluorescence; active compounds read low; B-score at 10 µM; 310,000 compounds, 0.85% hits; AID 1672;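 active means fluorescence ratio B-score at or below minus 3 SD of library scores, with starting-brightness B-score within 2 SD, cut at about -4.2 in these data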;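 further: channel flux triggered by added potassium and thallium sulfate stimulus; B-score of peak minus minimum fluorescence over baseline after thallium stimulus; more negative B-score means stronger Kir2.1 block with less thallium influx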
hERG rescue: shields human hERG channel from block by proarrhythmic agents | AID 1511 | CHO-hERG, FluxOR thallium flux, dofetilide IC70 present | 310,000 compounds, 0.51% hits | activation (rescue from dofetilide block), less the hit threshold, % at 10 µM;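 active means activation above the mean of controls blocked by dofetilide plus 5 SD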;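 further: thallium influx through hERG after potassium depolarization seen as dye fluorescence rise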
A number is an active result. The list is not random: actives were taken first. Their share in the collection is about 3.7%.

For Cc1c(C(=O)OCc2nc3ccsc3c(=O)[nH]2)oc2ccccc12 the results were KCNK3 block inactive.
For CC(CC(=O)Nc1ccc(Cl)c([N+](=O)[O-])c1)c1ccccc1 (stereo not drawn) the results were KCNK9 block inactive, KCNK3 block inactive, KCNQ1 inh 10, KCNQ1 act inactive, Kir21 inh inactive and hERG rescue inactive.
`N#C/C(=C\c1c(N2CCC(C(N)=O)CC2)nc2ccccn2c1=O)C(=O)NC1CCCCC1` gave KCNK9 block inactive, KCNK3 block inactive, KCNQ1 inh inactive, KCNQ1 act inactive, Kir21 inh inactive and hERG rescue inactive.
For O=C(NCCc1cnn(-c2ccccc2)c1)c1cc(COc2c(F)cccc2F)on1 the results were KCNK9 block inactive, KCNK3 block inactive, KCNQ1 inh inactive, KCNQ1 act inactive, Kir21 inh inactive and hERG rescue inactive.
For Cc1cccc(C(C(=O)NC2CCCCC2)N(C(=O)c2csnn2)C2CC2)c1 (stereo not drawn) the results were KCNK9 block inactive, KCNK3 block inactive, KCNQ1 inh inactive, KCNQ1 act inactive, Kir21 inh inactive and hERG rescue inactive.
OC(CNCC1CCCO1)Cn1c2ccc(Cl)cc2c2cc(Cl)ccc21 (stereo not drawn) was read as KCNK9 block inactive, KCNK3 block inactive, KCNQ1 inh inactive, KCNQ1 act inactive, Kir21 inh -5.4 and hERG rescue inactive.
For Fc1ccc(C2CCNCC2COc2ccc3c(c2)OCO3)cc1 (stereo not drawn) the results were KCNK9 block inactive, KCNK3 block inactive, KCNQ1 inh inactive, KCNQ1 act inactive, Kir21 inh -6.5 and hERG rescue inactive.
`CCCCNc1c(-c2cccc(-c3ccc(OC)cc3)c2)nc2ccc(C)cn12` gave KCNK9 block inactive, KCNK3 block inactive, KCNQ1 inh 7, KCNQ1 act inactive, Kir21 inh inactive and hERG rescue inactive.
Cc1ccc2nc(NC(=O)c3ccco3)sc2c1 was read as KCNK9 block inactive, KCNK3 block inactive, KCNQ1 inh inactive, KCNQ1 act inactive, Kir21 inh inactive and hERG rescue inactive.
For O=C(Cn1c(=O)c2c(ncn2Cc2ccccc2)n(Cc2ccccc2)c1=O)N1CCc2ccccc21 the results were KCNK9 block inactive, KCNK3 block inactive, KCNQ1 inh inactive, KCNQ1 act 7, Kir21 inh inactive and hERG rescue inactive.
`OC1(c2ccc(F)cc2)CCN(Cc2cccnc2)CC1` gave KCNK9 block inactive, KCNK3 block inactive, KCNQ1 inh inactive, KCNQ1 act inactive, Kir21 inh inactive and hERG rescue inactive.
`O=C1NC(=S)SC1=Cc1ccccc1Cl` gave KCNK3 block inactive.
For CC(C(=O)NC1C=CS(=O)(=O)C1)N1C(=O)/C(=C\c2ccccc2)SC1=S (stereo not drawn) the results were KCNK9 block inactive, KCNK3 block inactive, KCNQ1 inh inactive, KCNQ1 act inactive, Kir21 inh inactive and hERG rescue inactive.
CC1=NNC(=O)C1CC(=O)N/N=C/C=C/c1ccccc1 (stereo not drawn) was read as KCNK9 block inactive, KCNK3 block inactive, KCNQ1 inh inactive, KCNQ1 act inactive, Kir21 inh inactive and hERG rescue 21.
`O=c1c2cc(Br)ccc2nc(-c2ccc([N+](=O)[O-])cc2)n1O` gave KCNK9 block inactive, KCNK3 block inactive, KCNQ1 inh inactive, KCNQ1 act 26, Kir21 inh inactive and hERG rescue 16.3.
`CCOC(=O)C1(CCOc2ccccc2)CCN(Cc2ccncc2)CC1` gave KCNK9 block inactive, KCNK3 block inactive, KCNQ1 inh inactive, KCNQ1 act inactive, Kir21 inh inactive and hERG rescue inactive.
O=C(NC(=S)N(CCO)Cc1ccccc1)c1cc(Br)ccc1Cl was read as KCNK9 block inactive, KCNK3 block inactive, KCNQ1 inh inactive, KCNQ1 act inactive, Kir21 inh inactive and hERG rescue 19.
`CC(C)CSC1=NSC2=NC(=O)/C(=C\c3cccs3)C(=N)N12` gave KCNK9 block inactive, KCNK3 block inactive, KCNQ1 inh inactive, KCNQ1 act 8, Kir21 inh inactive and hERG rescue inactive.
Screening COc1ccccc1Nc1ncnc2c1c(C)c(C)n2CCO returned KCNK9 block inactive, KCNK3 block inactive, KCNQ1 inh inactive, KCNQ1 act inactive, Kir21 inh inactive and hERG rescue inactive.
For O=C1NC[C@H](Cc2ccccc2)N(C[C@H]2CCCN2C[C@H](Cc2ccccc2)N2C[C@H](Cc3ccccc3)N(CC3CCCCCC3)C(=O)C2=O)C1=O the results were KCNK3 block -9.
For O=c1nc(/C=C/c2ccc(-c3ccc(F)cc3)o2)cc(C(F)(F)F)[nH]1 the results were KCNK9 block inactive, KCNQ1 inh 11, KCNQ1 act inactive, Kir21 inh inactive and hERG rescue inactive.
Screening CSC(=S)N/N=C(\C)c1ccc(Br)cc1 returned KCNK9 block inactive, KCNK3 block inactive, KCNQ1 inh inactive, KCNQ1 act 41, Kir21 inh inactive and hERG rescue inactive.
For COC(=O)c1cc(=O)n(Cc2ccco2)c(=Nc2ccc(F)c(Cl)c2)s1 the results were KCNK9 block inactive, KCNK3 block inactive, KCNQ1 inh 7, KCNQ1 act inactive, Kir21 inh inactive and hERG rescue inactive.
Cc1cccc(C(=O)N2CCCC(N3CCN(c4ccccc4F)CC3)C2)n1 (stereo not drawn) was read as KCNK9 block inactive, KCNK3 block inactive, KCNQ1 inh inactive, KCNQ1 act inactive, Kir21 inh inactive and hERG rescue inactive.
`Cc1nc(SCC(=O)N2CCCC2=O)nc(C)c1C` gave KCNK3 block inactive.
`CC1c2ccsc2CCN1S(=O)(=O)c1ccccc1` (stereo not drawn) gave KCNK9 block inactive, KCNK3 block inactive, KCNQ1 inh inactive, KCNQ1 act inactive, Kir21 inh -6.8 and hERG rescue inactive.
c1ccc(CN2CCC(N3CCN(Cc4ccc5c(c4)OCO5)CC3)CC2)cc1 was read as KCNK9 block inactive, KCNK3 block inactive, KCNQ1 inh inactive, KCNQ1 act inactive, Kir21 inh inactive and hERG rescue inactive.
Screening Cc1cc(O)c(C(=O)Nc2cccc(Cl)c2)c(=O)n1C returned KCNK9 block inactive, KCNK3 block inactive, KCNQ1 inh inactive, KCNQ1 act inactive, Kir21 inh inactive and hERG rescue inactive.
Screening CCCCCNCC(=O)Nc1cc(C(F)(F)F)ccc1OCCOC returned KCNK9 block -8.47, KCNK3 block inactive, KCNQ1 inh inactive, KCNQ1 act inactive, Kir21 inh inactive and hERG rescue inactive.
For COc1ccc(Nc2c3c(nc4ccc(C)cc24)CCC3)cc1 the results were KCNK9 block inactive, KCNK3 block inactive, KCNQ1 inh 8, KCNQ1 act inactive, Kir21 inh inactive and hERG rescue inactive.
